Experimental findings from ChEMBL document CHEMBL1132923, “Substituted benzamide inhibitors of human rhinovirus 3C protease: structure-based design, synthesis, and biological evaluation” (J Med Chem, 2000) are described below.

≈ marks a conversion by molar mass, not a printed value. Calls of active or inactive are those of the source. The calls are words filed in the database; no cut-off is given here.

One assay concerns the target T1, Human rhinovirus A protease (Human rhinovirus sp.) (UniProt Q4U254).
T1 sequence (whole entry): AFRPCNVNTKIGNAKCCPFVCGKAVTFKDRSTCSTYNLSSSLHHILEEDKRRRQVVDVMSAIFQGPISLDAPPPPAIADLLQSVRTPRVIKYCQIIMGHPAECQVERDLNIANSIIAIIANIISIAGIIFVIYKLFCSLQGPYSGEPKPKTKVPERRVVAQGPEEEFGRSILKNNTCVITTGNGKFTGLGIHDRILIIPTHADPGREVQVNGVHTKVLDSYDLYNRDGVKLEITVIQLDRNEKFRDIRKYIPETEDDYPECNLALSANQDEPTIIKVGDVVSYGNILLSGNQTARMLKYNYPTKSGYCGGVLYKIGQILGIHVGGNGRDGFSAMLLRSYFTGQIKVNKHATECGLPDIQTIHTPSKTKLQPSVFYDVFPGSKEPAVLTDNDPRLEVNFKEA
Description: Irreversible inhibition of Human Rhinovirus (HRV-14) 3C Protease measured as inactivation constant; inhibition@ 25. Conditions: concentration not given here. In short, it runs like this: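 FRET-based continuous fluorometric assay of 3C protease activity. Reactions were started by adding 50 nM 3CP to 1 µM substrate across three to five inhibitor concentrations. First-order inactivation rate constants were fitted by nonlinear regression at each concentration. kobs/[I] was taken by the slope method, with data adjusted for substrate depletion where needed.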
In the case of `CCOC(=O)/C=C/c1cc(C(N)=O)ccc1C`, the inhibition (commonly the change of the read-out against control, counted positive when it falls) stood at 10%.

A further assay concerns the target T2, Human rhinovirus A protease (Human rhinovirus sp., UniProt Q4U254).
T2 sequence (Q4U254 whole entry): T1 sequence (whole entry)
Description: The compound was tested for binding affinity of Human Rhinovirus (HRV) 3C Protease.
Conditions: not given
In short, it runs like this:
(§1)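 Serotype 14 3C protease activity was followed by a fluorescence resonance energy transfer substrate assay, and reversible inhibition constants (Ki) were determined from it.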
As for `NC(=O)c1cccc(/C=C/C(=O)c2ccco2)c1`, the Ki (as a rule, a measure of affinity in units of concentration, obtained from inhibition or displacement) turned out to be 1900 nM.

`NC(=O)c1cccc(/C=C/C(=O)c2ccccc2)c1` returned a Ki of 400 nM.

`NC(=O)c1cccc(/C=C/C(=O)c2ccccn2)c1` returned a Ki of 1800 nM.

On to `CN(C)c1ccc(C(=O)/C=C/c2cccc(C(N)=O)c2)cc1`, for which the Ki came out at 9000 nM.

Consider `COc1ccc(C(=O)/C=C/c2cccc(C(N)=O)c2)cc1`, for which the Ki stood at 1800 nM.

In turn, `NC(=O)c1ccc2c(c1)C=CC2=O` displayed a Ki of 120 nM.

For `CC(=O)/C=C/c1cccc(C(N)=O)c1`, the Ki is 25000 nM.

Another assay has as its target T1, Human rhinovirus A protease (Human rhinovirus sp.). Description: Irreversible inhibition of Human Rhinovirus (HRV-14) 3C Protease measured as inactivation constant; no inhibition.
Conditions: not given
An outline of the steps: (§2)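 For serotype 14 3C protease under irreversible inactivation, reactions were started by adding 50 nM enzyme to 1 µM FRET substrate plus typically three to five inhibitor concentrations, monitored continuously. First-order inactivation rate constants came from nonlinear regression when <20% substrate was consumed; otherwise data were corrected for substrate depletion. kobs/[I] was derived by the slope method.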
As to `CCOC(=O)/C=C/c1cccc(C(=O)O)c1`, the “K obs / 1” value is “inactive”.

The next assay deals with HeLa. Kind of assay: Antiviral activity measured as minimal inhibitory concentration using H1HeLa cells (ATCC) infected with HRV-14. It is filed as functional. Conditions: Homo sapiens.
Consider `CCOC(=O)c1ccc(OCCC2CCN(c3ccc(C)nn3)CC2)cc1` [PIRODAVIR], for which the MIC stood at 0.03 µM (≈ 0.0111 µg/mL).

The test system of another assay is HeLa. Description: Antiviral activity using H1HeLa cells (ATCC) infected with HRV-14 (range). Conditions: Homo sapiens. It is filed as functional, cell-based. In short, it runs like this:
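H1-HeLa cells were grown in MEM with 10% FBS and infected with HRV-14 at moi 0.08, or mock-infected with medium. Cells were resuspended at 8 × 10^5 cells/mL with drug and read 2 days later by XTT/PMS formazan absorbance at 450/650 nm. EC50 is the concentration restoring formazan to 50% of drug-free uninfected cells. Values come from a single run or the mean of ≥2.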
As for `CCOC(=O)c1ccc(OCCC2CCN(c3ccc(C)nn3)CC2)cc1` [PIRODAVIR], the midpoint of the response, the EC50, lay at 20 nM.

Another assay deals with T2, Human rhinovirus A protease. Description: Inhibition of Human Rhinovirus (HRV-14) 3C Protease.
Conditions: not given
An outline of the steps: as §1
`NC(=O)c1cccc(C=O)c1`: the Ki stood at 104000 nM.

A further assay addresses T1, Human rhinovirus A protease (Human rhinovirus sp.). Kind of assay: Irreversible inhibition of Human Rhinovirus (HRV-14) 3C Protease. To be noted: Rhinovirus B. An outline of the steps:
as §2
`CCOC(=O)/C=C/c1cc(CN2CCN(c3ccccn3)CC2)cc(C(N)=O)c1` came in with a K obs / 1 of 269 M⁻¹ s⁻¹.

Take `NC(=O)c1cccc(/C=C/C(=O)OCCO)c1`: the K obs / 1 is 42 M⁻¹ s⁻¹.

Take `CCOC(=O)/C=C/c1cc(CN2CCN(c3ncccn3)CC2)cc(C(N)=O)c1`: the K obs / 1 is 163 M⁻¹ s⁻¹.

`CCOC(=O)/C=C/c1cc(CN2CCN(C(=O)OCC)CC2)cc(C(N)=O)c1`: the K obs / 1 was determined as 130 M⁻¹ s⁻¹.

`CCOC(=O)/C=C/c1cc(CN(CC)Cc2ccncc2)cc(C(N)=O)c1` had a K obs / 1 of 96 M⁻¹ s⁻¹.

For `NC(=O)c1cccc(/C=C/C(=O)OCCc2ccccc2)c1`, the K obs / 1 is 83 M⁻¹ s⁻¹.

The molecule `NC(=O)c1cccc(/C=C/C(=O)OCc2ccccc2)c1` registered a K obs / 1 of 25 M⁻¹ s⁻¹.

The molecule `CCOC(=O)/C=C/c1cc(CO)cc(C(N)=O)c1` showed a K obs / 1 of 54 M⁻¹ s⁻¹.

For the molecule `CCOC(=O)/C=C/c1cc(CSc2nnc(-c3ccccn3)o2)cc(C(N)=O)c1`, the K obs / 1 was found to be 286 M⁻¹ s⁻¹.

`CCOC(=O)/C=C/c1cc(CN2CCN(c3ccccc3C#N)CC2)cc(C(N)=O)c1` came in with a K obs / 1 of 139 M⁻¹ s⁻¹.

`CCOC(=O)/C=C/c1cc(O)cc(C(N)=O)c1` returned a K obs / 1 of 47 M⁻¹ s⁻¹.

In turn, `COC(=O)/C=C/c1cccc(C(N)=O)c1` registered a K obs / 1 of 28 M⁻¹ s⁻¹.

Turning to `CCOC(=O)/C=C/c1cccc(C(N)=O)c1`, the K obs / 1 was 52 M⁻¹ s⁻¹.

In the case of `NC(=O)c1cccc(/C=C/C(=O)OCc2ccccn2)c1`, the K obs / 1 was found to be 57 M⁻¹ s⁻¹.

A further assay has the same target. Description: The compound was tested for irreversible inhibition of Human Rhinovirus (HRV) 3C Protease.
Conditions: not given
An outline of the steps:
as §2
`CCOC(=O)/C=C/c1ccc(OCc2ccccc2)c(C(N)=O)c1`: the K obs / 1 was 30 M⁻¹ s⁻¹.

The target in another assay is T2, Human rhinovirus A protease. Description: The compound was tested for reversible inhibition of Human Rhinovirus (HRV) 3C Protease.
Conditions: not given
In the case of `CCOC(=O)/C(C#N)=C/c1cccc(C(N)=O)c1`, the affinity corresponds to a Ki of 1500 nM.
